Converted amounts (≈) assume the structure as drawn.
Legend:
[1] = Hemolytic assay; assay type: cell-based; conditions: human, human red blood cells (erythrocyte suspension in PBS)
How it was run: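 Fresh human blood was collected in EDTA and spun 10 min at 2000 rpm. Erythrocytes were washed three times in PBS and made to a 10% (v/v) suspension, then diluted 1:10. Equal volumes of cells and test compound dilution series in PBS were incubated in triplicate for 1 h at 37 °C and re-centrifuged. Supernatant A450 was expressed relative to buffer (0%) and 1% Triton X-100 (100% lysis). Fluconazole was the reference.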

[2] = tested on: human embryonic kidney (HEK-293) cells; experiment: Cytotoxicity by MTT assay; assay type: cell-based; conditions: HEK-293, 100 μg mL^−1, 24 h
How it was run: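 HEK-293 cells grown as monolayers in DMEM with 10% FBS, penicillin and streptomycin, 37 °C, 5% CO2, at most 30 passages. Seeded at about 8 × 10^3 cells per well, 24 h before dosing. Test compound (DMSO stock diluted in PBS) given at 10–200 μg mL−1 for 24 h at 37 °C. Serum-free medium, then MTT (5 mg mL−1 in PBS), 4 h. Formazan dissolved in DMSO, A570 read. Triplicate; viability relative to untreated cells.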

[3] = tested on: C. albicans (ATCC 90028); experiment: In vitro anticandidal activity, broth dilution; assay type: cell-based; conditions: Candida albicans, ATCC90028, 24 h, read-out: IC50 ± S.D, C. albicans
How it was run: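 Broth dilution followed the NCCLS protocol. Test compound in DMSO was diluted in PBS, then tested at 1000 to 7.8 μg mL−1 in SD broth with about 2.5 × 10^3 cells per mL in 96-well plates. Plates were shaken 24 h at 30 °C, 150 rpm, and read at OD580. IC50 was the concentration halving absorbance versus untreated cells, taken from a log10 concentration versus % inhibition plot. Triplicates were run on separate occasions, with fluconazole as positive control.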

[4] = tested on: C. tropicalis (ATCC 750); experiment: In vitro anticandidal activity, broth dilution; assay type: cell-based, Candida tropicalis; conditions: ATCC 750, 24 h, OD 580 nm
[5] = tested on: ergosterol content in C. albicans ATCC 90028; experiment: Sterol estimation assay; assay type: cell-based, Candida albicans; conditions: vs untreated cells
[6] = tested on: C. albicans; experiment: Growth curve studies; assay type: cell-based, Candida albicans
How it was run: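 C. albicans revived on SD agar and pre-grown 16 h at 30 °C in SD broth. About 2 × 10^3 cells per mL were inoculated into 50 mL SD medium containing test compound at 2MIC, MIC or MIC/2, then shaken at 30 °C, 160 rpm. Fluconazole at 31.25 μg mL−1 and untreated cells served as controls. OD600 was read on 1 mL aliquots every 2 h from 0 to 24 h.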

With `CCOC(=O)c1nc2ccccc2c(=O)n1Cc1cn(-c2cccc(Cl)c2)nn1` [Compound 5g, Ethyl 3-((1-(3-chlorophenyl)-1H-1,2,3-triazol-4-yl)methyl)-4-oxo-3,4-dihydroquinazoline-2-carboxylate] the hemolysis at 1 h, 1000 μg mL^−1 [1] was < 20%, the “cell viability (MTT)” value [2] was “no significant decrease in cell viability” and the IC50 [3] was 65.6 ± 3.2 µg/mL (≈ 160 µM). For the same compound, the “IC50 ± S.D, C. tropicalis” value [4] was 28.2 ± 2.2 µg/mL (≈ 68.8 µM).
For `CCOC(=O)c1nc2ccccc2c(=O)n1Cc1cn(-c2ccc(C)cc2)nn1` [Compound 5n, Ethyl 4-oxo-3-((1-p-tolyl-1H-1,2,3-triazol-4-yl)methyl)-3,4-dihydroquinazoline-2-carboxylate], the hemolysis at 1 h, 1000 μg mL^−1 [1] was 41.2%, the “decrease in ergosterol content” value ([5]; 2MIC (500 μg mL^−1)) was 57% and the “decrease in ergosterol content” value ([5]; MIC (250 μg mL^−1)) was 55%. For the same compound, the “decrease in ergosterol content” value ([5]; MIC/2 (125 μg mL^−1)) was 48%, the “cell viability (MTT)” value [2] was “no significant decrease in cell viability” and the IC50 [3] was 14.6 ± 2.1 µg/mL (≈ 37.5 µM). For the same compound, the “growth of Candida cells” value ([6]; 2MIC and MIC, 24 h) was “did not show any significant growth”, the nature of inhibition ([6]; no significant growth after 24 h at higher concentrations) was “fungicidal” and the “time after which growth was observed” value ([6]; sub-MIC (MIC/2), standard C. albicans strain) was 7 h.
With `Cc1ccc(-n2cc(Cn3c(C(=O)O)nc4ccccc4c3=O)nn2)cc1` [Compound 6n, 4-Oxo-3-((1-p-tolyl-1H-1,2,3-triazol-4-yl)methyl)-3,4-dihydroquinazoline-2-carboxylic acid] the hemolysis at 1 h, 1000 μg mL^−1 [1] was < 20%, the “cell viability (MTT)” value [2] was “no significant decrease in cell viability” and the IC50 [3] was 87 ± 4 µg/mL (≈ 241 µM).
